Diaph inh CS = counter-screen for diaphorase-based assays: diaphorase inhibitors and chemical oxidizers | AID 1217 | 190,000 tested, 0.69% active | inhibition, % at 20 µM | diaphorase resazurin-to-resorufin fluorescence, NADH, 16 min; bacterial (C. kluyveri) enzyme, not human;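 active means primary screen inhibition at 20 µM above a set limit, cut at about 50% in these data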;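 further: plate controls were DMSO with full reaction for no effect and wells lacking NADH for full effect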
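Detection: fluorescence of resorufin formed from resazurin, Ex 544/Em 590 nm; test system: Clostridium kluyveri diaphorase enzyme; amount: 0.14 U/mL diaphorase, enzyme working solution; times: 16-min room-temperature incubation before reading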
Diaph act CS = diaphorase activation or chemical reduction counter-screen; Diaphorase/resazurin coupled assay, resorufin fluorescence, 16 min; hits give high values; 1 = vehicle wells, 0 = NADH-free wells; activation factor at 20 µM; 190,000 tested, 0.005% active;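 active means diaphorase activity raised at least twofold by the compound at 20 µM; inactive means activation factor below 2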
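Measured by – red resorufin fluorescence at 544/590 nm excitation/emission · Test system – Clostridium kluyveri diaphorase, purified enzyme · Incubation – reaction time 16 min, room temperature · Buffer or medium – 50 mM HEPES pH 7.4 with 4.542 mM MgCl2, 0.005% Tween 20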
FLuc act counter = firefly luciferase counter-screen for stimulation assays. 200,000 tested, under 10 active. P08659. ATPlite luciferase biochemical, luminescence, 10 min; 0 = ATP-free wells, 1 = DMSO control. activation factor at 10 µM;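 active means luciferase activation factor, scaled between plate controls, of at least 2 with compound at 10 µM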
Target sequence (P08659 whole entry, looked up): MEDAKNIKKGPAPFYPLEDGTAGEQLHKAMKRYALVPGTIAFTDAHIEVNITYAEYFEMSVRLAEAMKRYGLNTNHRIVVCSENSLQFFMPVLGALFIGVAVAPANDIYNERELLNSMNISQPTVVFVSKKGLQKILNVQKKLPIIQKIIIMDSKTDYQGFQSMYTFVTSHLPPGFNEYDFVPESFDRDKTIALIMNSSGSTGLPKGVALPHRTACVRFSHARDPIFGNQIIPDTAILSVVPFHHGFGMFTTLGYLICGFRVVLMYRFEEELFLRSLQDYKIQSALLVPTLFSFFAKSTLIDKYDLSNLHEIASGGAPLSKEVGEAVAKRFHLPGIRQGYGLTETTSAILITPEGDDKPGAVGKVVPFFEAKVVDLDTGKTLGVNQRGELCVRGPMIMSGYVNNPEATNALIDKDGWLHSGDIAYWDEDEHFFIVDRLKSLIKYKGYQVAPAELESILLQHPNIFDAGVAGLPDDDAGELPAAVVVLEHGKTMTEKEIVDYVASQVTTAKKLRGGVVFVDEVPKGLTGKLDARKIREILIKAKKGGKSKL
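Material: luciferase plus luciferin reagent, cell-free. Medium: PBS buffer for ATP. Also added: ATP substrate, dispensed from a 10.24 µM working solution in PBS. Doses: test compounds dosed from 2 mM stocks in 100% DMSO. Incubation: 10 min post-reagent at room temperature. Technique: light output (luminescence). Read-out basis: luminescence gain marking luciferase activators.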
G6PDH counter = counter-screen for G6PDH assay hits: L. mesenteroides G6PDH inhibition; 200,000 tested, 0.12% active; inhibition, % at 5 µM; Purified L. mesenteroides G6PDH, diaphorase/resazurin coupled fluorescence, 45 min; in the data active means inhibition above about 50%
FLuc inh counter = inhibits firefly luciferase, flagging false hits in luciferase inhibition screens; P08659; ATPLite firefly luciferase biochemical luminescence, 10 min; inhibition, % at 10 µM; 200,000 tested, 1.5% active;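 active means inhibition above about 50% when tested at 10 µM, limit read from the data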
* marks the source's active call; other numbers are inactive results. This is a sample that favours compounds with a hit; in the whole collection about 2.3% have one here.

SMILES | Diaph inh CS | Diaph act CS | FLuc act counter | G6PDH counter | FLuc inh counter
COc1ccc(C(=O)Oc2c(CN3CCOCC3)cc(Cl)c3cccnc23)cc1 | 14 | 0.9 | 1.1 | 10 | -6
Cn1cc(Cl)c(C(=O)Nc2cccc(Cl)c2Cl)n1 | -2 | 1 | 1 | 35 | 3
Cc1ccc2cc(CCNC(=O)c3ccc(S(=O)(=O)N4CCCCC4)cc3)c(=O)[nH]c2c1 | 72* | 0.3 | 1 | 5 | -1
O=C(Nc1nc2ccc(Cl)cc2s1)c1ccc(Br)o1 | 6 | 0.9 | 0.7 | -42 | 30
Cc1ccccc1NC(=O)c1ccc(Cl)c(NC(=O)c2ccncc2)c1 | 0 | 1 | 1 | 0 | -4
O=C(CN1CCCCC1)Nc1ccc(S(=O)(=O)NC2CCCCC2)cc1 | 3 | 1 | 1 | 11 | -3
CC(C)COCc1ccc(O)c2ncccc12 | 55* | 0.4 | 1 | 25 | -5
NC(=O)C1=C[C@H](c2csc3ccccc23)C[C@H](OCCCCO)O1 | 56* | 0.4 | 1 | 18 | -2
Cc1ccc(C(=O)/C=C/c2ccc(Br)cc2)o1 | 11 | 0.9 | 0.7 | 2 | 35
CCOc1ccc(C(=O)CC(NCc2cccs2)C(=O)O)cc1 (configuration not stated) | -3 | 1 | 1 | 1 | -4
CCSCc1nnc(SCC(=O)Nc2ccc(OC)cc2)n1C | 0 | 1 | 1.1 | 6 | -5
CCc1cccc(NC(=O)NC(=O)Cn2nnc(C(=O)OC)c2C(=O)OC)c1 | 8 | 0.9 | 1 | 23 | 3
COc1cccc(C(=O)/C=C/Nc2cccc(O)c2)c1 | 12 | 0.9 | 0 | 2 | 96*
CCOC(=O)COc1c(Cl)cc(C2NC(=S)NC(c3ccccc3)=C2C(C)=O)cc1OCC (configuration not stated) | 7 | 0.9 | 0.9 | 27 | 6
Cc1ccn2cc(-c3cccc(NS(C)(=O)=O)c3)nc2c1 | 8 | 0.9 | 0.4 | 18 | 58*
CC1(C)CC(=O)C(=C2SCCCS2)C(=O)C1 | 3 | 1 | 1 | 15 | -4
COc1ccccc1N1CCN(C(=O)CCCCCn2c(=O)[nH]c3ccsc3c2=O)CC1 | 5 | 1 | 1.1 | -2 | -9
c1ccc(-c2csc(Nc3ncccn3)n2)cc1 | 7 | 0.9 | 0.7 | 16 | 28
Cc1ccc(/C=C/C(=O)Nn2cnnc2)cc1 | 6 | 0.9 | 0.6 | -2 | 41
Nc1nc2ccc(N3CCOCC3)cc2s1 | 10 | 0.9 | 0.3 | 0 | 66*
Cc1ccc(-c2cc(=O)c3ccccc3[nH]2)cc1 | -6 | 1.1 | 0.7 | 12 | 28
O=C1c2c(O)cc(O)cc2O[C@H](c2ccc(O)c(O)c2)[C@@H]1O | 54* | 0.5 | 1 | 36 | -3
Cc1ccc(NS(=O)(=O)c2ccc(NC(=O)c3ccc(Br)o3)cc2)c(C)c1 | 24 | 0.8 | 1.1 | -21 | -6
Cc1ccc(OCc2nc(-c3cccs3)no2)c([N+](=O)[O-])c1 | 6 | 0.9 | 0.4 | 2 | 61*
Oc1ccc2ccccc2c1CNc1cnc2ccccc2c1 | 60* | 0.4 | 1 | 25 | 1
SMILES | Diaph inh CS | Diaph act CS | FLuc act counter | G6PDH counter | FLuc inh counter
CN=CC1=C(O)c2ccccc2C1=O | 14 | 0.9 | 1 | 5 | -4
Cc1ccc(-c2nn(-c3ccccc3)cc2C=O)o1 | 4 | 1 | 0.4 | 5 | 62*
COc1ccc(-c2ccc(C(=O)O)o2)c([N+](=O)[O-])c1 | 69* | 0.3 | 1 | 17 | 0
C=CCOC(=O)C1=C(C)N(C)C(=O)NC1c1cc2c(cc1Br)OCO2 (configuration not stated) | 7 | 0.9 | 1.1 | 2 | -5
Cc1ccnc(NC(=O)/C=C/c2ccccc2Cl)c1 | 9 | 0.9 | 0.2 | -1 | 76*
CCOc1ccc(-c2nc3ccccc3c(=O)o2)cc1 | -1 | 1 | 0.3 | 9 | 68*
Cc1ccsc1/C=N/Nc1nc2ccccc2[nH]1 | 4 | 1 | 0.3 | -21 | 74*
Cc1ccsc1CNC1C2CC3CC(C2)CC1C3 (configuration not stated) | 6 | 0.9 | 1.1 | 13 | -6
CCC(=NCc1ccccc1)c1c(C(F)(F)F)[nH]n(-c2nc3ccccc3s2)c1=O | 2 | 1 | 0.9 | 2 | 8
O=C(CCN1CCOCC1)N/N=C/c1cc(Br)cc(Br)c1O | 63* | 0.4 | 1.1 | 9 | -7
COc1ccc(-n2cc3c(-c4cccc(Br)c4)nnc(C)c3n2)cc1 | 17 | 0.8 | 1 | 7 | -4
O=C(N=Nc1c(O)n(Cc2ccccc2)c2ccccc12)c1ccc(O)cc1 | 17 | 0.8 | 0.5 | -1 | 51*
O=C(Cn1c(=O)sc2ccccc21)Nc1ccc(O)cc1 | -7 | 1.1 | 1 | 1 | -1
Cn1cnc([N+](=O)[O-])c1Sc1ncccc1N | -12 | 1.1 | 1.1 | 13 | -6
O=C(CSc1nc2ccccc2c(=O)[nH]1)c1cccs1 | 16 | 0.8 | 1 | 6 | -1
N/C(=N/OC(=O)c1ccccc1Cl)c1nonc1N | 5 | 1 | 0.5 | -4 | 52*
CC1CC(C)(C)Nc2ccc(OC(=O)c3ccco3)cc21 (configuration not stated) | 4 | 1 | 0.4 | 8 | 60*
CC(NC(=O)COc1ccc(-c2nnco2)cc1)c1ccc(Cl)cc1Cl (configuration not stated) | 8 | 0.9 | 1 | -12 | -1
O=C(/C=C/c1ccc(Cl)cc1Cl)Nc1cccc(S(=O)(=O)NC2=NCCC2)c1 | 15 | 0.9 | 0 | 3 | 96*
N=c1oc2cc(O)ccc2cc1C(=O)Nc1nc2ccccc2s1 | 9 | 0.9 | 0.3 | 3 | 75*
O=C(/C=C\Nc1cccc(F)c1)c1ccc2c(c1)OCO2 | 13 | 0.9 | 0.1 | 13 | 90*
COC(=O)C(Cc1ccccc1)NC(=O)c1ccc(C)cc1 (configuration not stated) | 16 | 0.8 | 0.4 | 6 | 60*
COc1ccc(N=Cc2oc3ccc4ccccc4c3c2O)cc1 | 12 | 0.9 | 0.7 | -2 | 26
Cc1ccc(-n2[nH]c(C)c(C=Nc3ccc4[nH]c(=O)[nH]c4c3)c2=O)cc1 | 7 | 0.9 | 1 | 11 | 2
COc1ccc(/C=C/C(=O)c2c(O)cc(C)oc2=O)c(OC)c1 | 0 | 1 | 0 | 9 | 95*
Cc1ccc(-c2nc3c(c(=O)c4ccccc4n3C)c(=O)n2-c2ccccc2)cc1 | 53* | 0.5 | 1 | -6 | 3
NC(=O)CCn1ccc2ccccc21 | 8 | 0.9 | 1 | 2 | -2

Screens deposited in PubChem by Sanford-Burnham Center for Chemical Genomics.
